Experimental data as given in ChEMBL document CHEMBL3804828, “2,4,6-Triaminopyrimidine as a Novel Hinge Binder in a Series of PI3Kδ Selective Inhibitors” (J Med Chem, 2016).
pIC50: −log10 of the molar value.

Assays:
Aldehyde oxidase [1] = target: T1, Aldehyde oxidase (Homo sapiens, UniProt Q06278); assay: Drug metabolism in human hepatocytes assessed as aldehyde oxidase mediated (S)-4-Amino-6-((1-(5-chloro-4-oxo-3-phenyl 3,4-dihydroquinazolin-2-yl)ethyl)amino)-2-hydroxypyrimidine-5-carbonitrile formation at 1 uM by LC/MS/MS analysis; type: ADME, cell-based, Hepatocyte
T1 sequence (Q06278 whole entry): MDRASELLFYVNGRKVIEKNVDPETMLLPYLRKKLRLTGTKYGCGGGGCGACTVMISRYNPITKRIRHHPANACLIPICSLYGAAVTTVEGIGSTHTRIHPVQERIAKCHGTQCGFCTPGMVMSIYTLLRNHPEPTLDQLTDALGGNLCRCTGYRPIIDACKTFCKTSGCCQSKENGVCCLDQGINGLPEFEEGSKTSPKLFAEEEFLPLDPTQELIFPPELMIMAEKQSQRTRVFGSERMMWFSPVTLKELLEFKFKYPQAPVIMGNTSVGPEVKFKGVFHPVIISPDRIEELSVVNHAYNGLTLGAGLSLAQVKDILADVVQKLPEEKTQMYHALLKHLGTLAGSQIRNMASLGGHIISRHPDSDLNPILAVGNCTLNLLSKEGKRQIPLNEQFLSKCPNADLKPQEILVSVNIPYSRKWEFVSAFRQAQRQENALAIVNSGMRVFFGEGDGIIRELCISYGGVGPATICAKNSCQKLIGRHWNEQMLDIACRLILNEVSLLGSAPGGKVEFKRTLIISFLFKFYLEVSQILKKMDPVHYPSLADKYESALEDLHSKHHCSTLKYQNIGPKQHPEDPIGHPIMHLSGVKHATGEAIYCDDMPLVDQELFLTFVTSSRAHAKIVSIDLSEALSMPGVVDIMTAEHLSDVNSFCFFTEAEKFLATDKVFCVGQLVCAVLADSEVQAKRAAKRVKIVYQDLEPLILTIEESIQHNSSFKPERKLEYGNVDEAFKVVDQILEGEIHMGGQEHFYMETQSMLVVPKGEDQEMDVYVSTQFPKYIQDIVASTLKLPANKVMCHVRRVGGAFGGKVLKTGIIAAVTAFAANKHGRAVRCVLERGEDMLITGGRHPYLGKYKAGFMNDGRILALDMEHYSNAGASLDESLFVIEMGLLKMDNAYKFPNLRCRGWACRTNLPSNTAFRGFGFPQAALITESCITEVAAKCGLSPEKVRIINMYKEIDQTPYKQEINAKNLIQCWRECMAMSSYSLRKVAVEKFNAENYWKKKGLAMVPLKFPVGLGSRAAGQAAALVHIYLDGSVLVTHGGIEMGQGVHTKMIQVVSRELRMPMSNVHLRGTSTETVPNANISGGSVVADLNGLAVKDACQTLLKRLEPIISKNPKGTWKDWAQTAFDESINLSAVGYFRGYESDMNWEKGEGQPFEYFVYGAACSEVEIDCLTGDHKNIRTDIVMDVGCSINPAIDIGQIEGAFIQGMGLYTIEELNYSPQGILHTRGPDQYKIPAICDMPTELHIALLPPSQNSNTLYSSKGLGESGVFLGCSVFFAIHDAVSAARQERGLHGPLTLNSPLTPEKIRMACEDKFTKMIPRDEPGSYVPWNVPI

Homo sapiens [2] = organism: Homo sapiens; assay: Selectivity ratio of IC50 for human full length PI3Kalpha catalytic subunit/p85alpha to IC50 for human full length PI3Kdelta catalytic subunit/p85alpha
Summary of the method: (§1)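 Ratio calculated from the isoform-specific PI3K IC50 values, with enzyme assays run in quadruplicate.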

Homo sapiens [3] = organism: Homo sapiens; assay: Selectivity ratio of IC50 for human recombinant PI3Kbeta to IC50 for human full length PI3Kdelta catalytic subunit/p85alpha; summary of the method: as §1
Homo sapiens [4] = organism: Homo sapiens; assay: Selectivity ratio of IC50 for human full length PI3Kgamma to IC50 for human full length PI3Kdelta catalytic subunit/p85alpha; summary of the method: as §1
Liver microsome [5] = assay: Clearance in rat liver microsomes at 1 uM by LC/MS/MS analysis in presence of NADPH generating system; type: ADME
[6] = Volume of distribution at steady state in Sprague-Dawley rat at 0.44 mg/kg, iv by LC/MS/MS analysis; type: ADME, organism-based; settings: in vivo, read-out: Vdss
Summary of the method: (§2)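 Single intravenous dose of 0.44 mg/kg to Sprague-Dawley rats, formulated at 0.09 mg/mL in 5% ethanol, 75% PEG 400 and 20% citrate buffer (pH 3.0). Three animals per dosing route. Volume of distribution taken at steady state.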

Hepatocyte = assay: Clearance in human hepatocytes at 1 uM by LC/MS/MS in presence of aldehyde oxidase inhibitor raloxifene; type: ADME, cell-based
Summary of the method: (§3)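 Human hepatocytes, incubated with and without the aldehyde oxidase inhibitor raloxifene; predicted clearance calculated from turnover.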

[7] = target: PI3-kinase p110-delta/p85-alpha (Homo sapiens, UniProt O00329); assay: Inhibition human full length PI3Kdelta catalytic subunit/p85alpha assessed as formation of PIP3 after 30 mins by europium labeled GRP-based TR-FRET assay; type: protein-complex assay
PI3-kinase p110-delta/p85-alpha, sequence (P27986 whole entry): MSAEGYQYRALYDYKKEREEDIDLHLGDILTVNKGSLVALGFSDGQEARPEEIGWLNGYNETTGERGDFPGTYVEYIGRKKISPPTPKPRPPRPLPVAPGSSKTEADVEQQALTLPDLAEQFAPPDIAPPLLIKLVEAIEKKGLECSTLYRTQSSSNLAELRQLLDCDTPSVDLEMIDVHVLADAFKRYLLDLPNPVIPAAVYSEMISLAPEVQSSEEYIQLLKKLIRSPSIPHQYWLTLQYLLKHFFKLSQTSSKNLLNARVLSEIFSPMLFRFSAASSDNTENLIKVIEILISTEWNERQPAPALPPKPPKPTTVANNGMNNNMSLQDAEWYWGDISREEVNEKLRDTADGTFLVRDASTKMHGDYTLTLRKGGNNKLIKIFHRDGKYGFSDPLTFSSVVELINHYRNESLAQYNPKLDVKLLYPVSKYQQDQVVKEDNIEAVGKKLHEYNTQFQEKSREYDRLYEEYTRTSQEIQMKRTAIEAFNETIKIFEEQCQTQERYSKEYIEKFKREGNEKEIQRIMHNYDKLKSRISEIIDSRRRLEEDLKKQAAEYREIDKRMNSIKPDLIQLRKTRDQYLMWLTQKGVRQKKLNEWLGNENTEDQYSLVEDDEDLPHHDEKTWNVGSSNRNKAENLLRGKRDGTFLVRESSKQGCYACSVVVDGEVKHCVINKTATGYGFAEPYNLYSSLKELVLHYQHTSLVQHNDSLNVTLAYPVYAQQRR
PI3-kinase p110-delta/p85-alpha, sequence (O00329 whole entry): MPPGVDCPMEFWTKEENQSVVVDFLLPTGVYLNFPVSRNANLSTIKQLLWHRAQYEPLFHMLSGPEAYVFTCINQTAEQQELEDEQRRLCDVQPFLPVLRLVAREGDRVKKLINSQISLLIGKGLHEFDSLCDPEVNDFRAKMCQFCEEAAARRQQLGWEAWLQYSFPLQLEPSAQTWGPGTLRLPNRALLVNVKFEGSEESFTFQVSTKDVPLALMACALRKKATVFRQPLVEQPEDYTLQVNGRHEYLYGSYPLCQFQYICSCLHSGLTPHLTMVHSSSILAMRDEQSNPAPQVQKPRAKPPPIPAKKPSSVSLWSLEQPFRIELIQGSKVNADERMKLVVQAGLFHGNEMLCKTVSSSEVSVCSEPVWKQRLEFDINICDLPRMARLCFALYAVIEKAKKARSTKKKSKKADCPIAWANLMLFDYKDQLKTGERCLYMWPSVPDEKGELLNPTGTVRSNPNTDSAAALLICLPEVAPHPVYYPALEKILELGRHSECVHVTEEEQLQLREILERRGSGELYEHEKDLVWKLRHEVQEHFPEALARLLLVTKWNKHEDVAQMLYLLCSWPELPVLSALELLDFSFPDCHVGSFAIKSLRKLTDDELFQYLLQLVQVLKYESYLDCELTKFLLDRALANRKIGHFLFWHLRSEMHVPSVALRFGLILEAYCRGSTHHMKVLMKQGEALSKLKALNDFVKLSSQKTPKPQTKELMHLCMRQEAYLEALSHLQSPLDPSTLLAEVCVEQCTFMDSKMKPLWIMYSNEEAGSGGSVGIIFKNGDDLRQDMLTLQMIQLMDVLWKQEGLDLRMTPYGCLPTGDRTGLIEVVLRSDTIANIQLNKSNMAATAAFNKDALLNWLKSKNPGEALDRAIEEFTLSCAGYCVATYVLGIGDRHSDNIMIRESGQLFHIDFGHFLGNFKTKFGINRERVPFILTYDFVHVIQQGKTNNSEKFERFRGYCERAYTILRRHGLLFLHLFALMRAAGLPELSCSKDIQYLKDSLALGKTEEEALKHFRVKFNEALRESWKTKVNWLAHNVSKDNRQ

[8] = Clearance in Sprague-Dawley rat at 0.44 mg/kg, iv by LC/MS/MS analysis; type: ADME, organism-based; settings: in vivo; summary of the method: as §2
[9] = Clearance in human hepatocytes at 1 uM by LC/MS/MS analysis; type: ADME, cell-based, Hepatocyte; summary of the method: as §3
[10] = Half life in Sprague-Dawley rat at 0.44 mg/kg, iv by LC/MS/MS analysis; type: ADME, organism-based; settings: in vivo; summary of the method: as §2
Liver microsome [11] = assay: Clearance in human liver microsomes at 1 uM by LC/MS/MS analysis in presence of NADPH generating system; type: ADME
Aldehyde oxidase [12] = target: T1, Aldehyde oxidase; assay: Drug level in human hepatocytes assessed as aldehyde oxidase-mediated compound formation treated with (S)-4-Amino-6-((1-(5-chloro-4-oxo-3-phenyl-3,4-dihydroquinazolin-2-yl)ethyl)amino)pyrimidine-5-carbonitrile at 1 uM by LC/MS/MS analysis; type: ADME, cell-based, Hepatocyte
Aldehyde oxidase [13] = target: T1, Aldehyde oxidase; assay: Drug metabolism in human hepatocytes assessed as aldehyde oxidase mediated M1 formation at 1 uM by LC/MS/MS analysis; type: ADME, cell-based, Hepatocyte

Drug metabolism (Aldehyde oxidase [12])	Drug metabolism (Aldehyde oxidase [13])	SMILES	Drug metabolism (Aldehyde oxidase [1])	Ratio IC50 (Homo sapiens [2])	Ratio IC50 (Homo sapiens [2]; tested as the 2H-labelled form)	Ratio IC50 (Homo sapiens [3])	Ratio IC50 (Homo sapiens [3]; tested as the 2H-labelled form)	Ratio IC50 (Homo sapiens [4])	Ratio IC50 (Homo sapiens [4]; tested as the 2H-labelled form)	CLH (Liver microsome [5]) [mL/min/kg]	Vd [6] [L/kg]	CLH (Hepatocyte) [mL/min/kg]	pIC50 [7]	clearance [8] [mL/min/kg]	CLhep predicted at 1 µM [9] [mL/min/kg]	half-life [10] [h]	CLH (Liver microsome [11]) [mL/min/kg]
–	–	C[C@H](Nc1ncnc(N)c1C#N)c1nc2cccc(Cl)c2c(=O)n1-c1ccccc1	metabolite_detected	4600	1200	200	70	680	420	3.3	2.6	1.5	9.40	18.3	14.7	2.6	1.7
metabolite_detected	–	C[C@H](Nc1nc(O)nc(N)c1C#N)c1nc2cccc(Cl)c2c(=O)n1-c1ccccc1	–	–	–	–	–	–	–	–	–	–	–	–	–	–	–
–	metabolite_detected	C[C@H](Nc1ncnc(N)c1C#Cc1ccc(F)cn1)c1nc2cccc(Cl)c2c(=O)n1-c1ccccc1	–	2600	–	330	–	470	–	–	–	2.17	8.92	–	8.5	–	–
